Assay results from ChEMBL document CHEMBL5344415, “Synthesis and Characterization of Phenylalanine Amides Active against Mycobacterium abscessus and Other Mycobacteria” (J Med Chem, 2023).
In brackets after ≈: the same amount, converted by molar mass. Activity calls are given as the source filed them. The calls are words filed in the database; no cut-off is given here.

Key:
[1] = test system: Mycobacterium intracellulare; assay: Antibacterial activity against Mycobacterium intracellulare ATCC 35761 expressing tomato RFP assessed as bacterial growth inhibition incubated for 5 days in 7H9 medium by RFP fluorescence based broth microdilution method; type: functional; conditions: ATCC 35761, 120 h, time 5 day
In short: (§1)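 Broth microdilution in 7H9 with 10 % ADS and 0.05 % Tween 80. Twofold nine-point dilution series. Inoculum 5 x 10⁵ cells/mL taken from a mid-log preculture. Incubation at 37 °C, 3 days for M. smegmatis and M. abscessus, 5 days for M. intracellulare. Read-out by RFP fluorescence (ex 544/em 590 nm). Controls were 1 % DMSO and 100 μM amikacin. MIC₉₀ from duplicates, averaged.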

[2] = test system: Mycobacteroides abscessus; assay: Bactericidal activity against Mycobacterium abscessus ATCC 19977 assessed as reduction in viable bacteria at 3.13 uM incubated for 4 days by microplate dilution assay relative to control; type: functional; conditions: time 4 day
In short: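 After 4 days in the microplate dilution assay, 10 µl samples (undiluted or 1:100) were plated on 7H10 with glycerol, ADS and 400 µg/mL hygromycin. Colonies counted after 4 days at 37 °C. Done in triplicate. CFU/mL compared with the inoculum counted before incubation.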

A-375 = assay: Cytotoxicity against human A-375 cells assessed as reduction in cell viability incubated for 72 hrs by SRB assay; type: toxicity, cell-based
[3] = Kinetic solubility of compound in PBS at 0.78 to 500 uM measured immediately by nephelometric method; type: physicochemical; conditions: buffer, dose 0.78-500 µM
In short: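 DMSO stocks prediluted in DMSO, then diluted 1:50 into PBS (2 % DMSO final) and read immediately by nephelometry at 0.78–500 μM; blank-corrected data fitted by segmental regression; quadruplicates from one stock.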

[4] = Metabolic stability in pooled human liver microsomes assessed as half life at 2 uM measured over 40 mins in presence of NADPH-cofactor system by HPLC-MS/MS analysis; type: ADME, Microsome
In short: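 Pooled mixed-gender human liver microsomes at 0.42 mg protein/mL in 100 mM phosphate pH 7.4 with MgCl₂ and an NADPH-regenerating system. Test compound 2 μM, 1.6 % solvent, at 37 °C. Five time points over 40 min, stopped with acetonitrile, analysed by HPLC-MS/MS. t1/2 from the slope of ln(AUC) versus time. Controls lacked NADPH. Duplicates.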

[5] = Cytotoxicity against mouse NIH3T3 cells assessed as reduction in cell viability incubated for 72 hrs by SRB assay; type: toxicity, cell-based; conditions: mouse, NIH3T3 cells
[6] = Stability in human plasma at 1 uM measured over 120 mins by HPLC-MS/MS analysis; type: ADME, cell-free; conditions: 2 h
HT-29 = assay: Cytotoxicity against human HT-29 cells assessed as reduction in cell viability incubated for 72 hrs by SRB assay; type: toxicity, cell-based
[7] = test system: Mycobacteroides abscessus; assay: Bactericidal activity against Mycobacterium abscessus ATCC 19977 assessed as reduction in viable bacteria at 6.25 uM incubated for 4 days by microplate dilution assay relative to control; type: functional; conditions: time 4 day
[8] = Stability in mouse plasma at 1 uM measured over 120 mins by HPLC-MS/MS analysis; type: ADME, cell-free; conditions: 2 h
A2780 = assay: Cytotoxicity against human A2780 cells assessed as reduction in cell viability incubated for 72 hrs by SRB assay; type: toxicity, cell-based
[9] = test system: Mycobacteroides abscessus; assay: Antibacterial activity against Mycobacterium abscessus ATCC 19977 expressing tomato RFP assessed as bacterial growth inhibition incubated for 3 days in MHII medium by RFP fluorescence based broth microdilution method; type: functional; conditions: ATCC 19977, 72 h, time 3 day
In short: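 Broth microdilution in MHII broth with 0.05 % Tween 80, against the RFP-expressing strain. Twofold nine-point dilution series. Inoculum 5 x 10⁵ cells/mL from a mid-log preculture. Incubated 3 days at 37 °C. Read-out by RFP fluorescence (ex 544/em 590 nm). Controls were 1 % DMSO and 100 μM amikacin. MIC₉₀ from duplicates, averaged.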

[10] = test system: Mycolicibacterium smegmatis; assay: Antibacterial activity against Mycobacterium smegmatis mc2 155 expressing tomato RFP assessed as bacterial growth inhibition incubated for 3 days in 7H9 medium by RFP fluorescence based broth microdilution method; type: functional; conditions: mc2 155, 72 h, time 3 day; in short: as §1
[11] = test system: Mycobacteroides abscessus; assay: Antibacterial activity against Mycobacterium abscessus Bamboo harboring inactive clarithromycin-sensitive erm41 C28 sequevar assessed as bacterial growth inhibition incubated for 3 days in 7H9 medium by optical density based method; type: functional; conditions: 72 h, time 3 day
[12] = test system: Mycobacteroides abscessus; assay: Antibacterial activity against Mycobacterium abscessus ATCC 19977 expressing tomato RFP assessed as bacterial growth inhibition incubated for 3 days in 7H9 medium by RFP fluorescence based broth microdilution method; type: functional; conditions: ATCC 19977, 72 h, time 3 day; in short: as §1
[13] = test system: Mycobacteroides abscessus; assay: Antibacterial activity against Mycobacterium abscessus ATCC 19977 expressing tomato RFP infected in human THP-1 cells assessed as bacterial growth inhibition incubated for 4 days in RPMI medium by RFP fluorescence based assay; type: functional; conditions: ATCC 19977, 96 h, time 4 day
In short: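 RFP M. abscessus washed, moved into RPMI, filtered through 5 µm and opsonised with 10 % human serum for 30 min. THP-1 cells infected at MOI 5:1 with PMA 40 ng/mL for 4 h at 37 °C, then washed. Infected cells (1x10⁵/well) given a ten-point twofold series. Incubated 4 days at 37 °C, 5 % CO₂. Cells PFA-fixed and DAPI-stained. RFP quantified by imaging. Controls were DMSO and 1.5 µM bedaquiline. Duplicate.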

HeLa = assay: Cytotoxicity against human HeLa cells assessed as reduction in cell viability incubated for 72 hrs by SRB assay; type: toxicity, cell-based
[14] = test system: Mycobacteroides abscessus; assay: Antibacterial activity against MMV688845-resistant Mycobacterium abscessus Bamboo 845R-2.1 harboring rpoB/beta subunit P473L mutation assessed as bacterial growth inhibition incubated for 3 days by optical density based analysis; type: functional; conditions: Bamboo 845R-2.1, 72 h, time 3 day
In short: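 Tenfold-point twofold dilution series in 7H9, final DMSO 1 %. Final ranges typically 50–0.098 or 6.25–0.012 μM. Mid-log culture added to an initial OD₆₀₀ of 0.05 (5*10⁶ CFU/mL). Incubated 3 days at 37 °C with shaking at 110 rpm. Growth taken as OD₆₀₀ on day 3 minus day 0, as % of drug-free wells. MIC₉₀ read visually from the curves. Clarithromycin as control. Two biological replicates, averaged.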

[15] = test system: Mycobacterium tuberculosis; assay: Antibacterial activity against Mycobacterium tuberculosis H37Rv ATCC 27294 assessed as bacterial growth inhibition incubated for 7 days in 7H9 medium by optical density based microplate reader analysis; type: functional; conditions: H37Rv ATCC 27294, 168 h, time 7 day
In short: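 Compounds serially diluted in flat-bottom 96-well plates. Mid-log culture mixed in to a final OD₆₀₀ of 0.05. Sealed plates incubated in humidified boxes at 37 °C for 7 days with shaking at 80 rpm. Turbidity read at 600 nm. MIC₉₀ taken from dose–response curves. Two biological replicates, averaged.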

MCF7 = assay: Cytotoxicity against human MCF7 cells assessed as reduction in cell viability incubated for 72 hrs by SRB assay; type: toxicity, cell-based
[16] = test system: Mycobacteroides abscessus; assay: Bactericidal activity against Mycobacterium abscessus ATCC 19977 assessed as reduction in viable bacteria at 6.25 to 12.5 uM incubated for 4 days by microplate dilution assay; type: functional, organism-based; conditions: dose 6.25-12.5 µM, time 4.0 day
[17] = test system: Mycobacterium tuberculosis; assay: Antibacterial activity against Mycobacterium tuberculosis; type: functional
[18] = test system: Mycobacteroides abscessus; assay: Bactericidal activity against Mycobacterium abscessus ATCC 19977 assessed as reduction in viable bacteria incubated for 4 days by microplate dilution assay; type: functional; conditions: time 4 day
[19] = test system: Mycobacteroides abscessus; assay: Antibacterial activity against Mycobacterium abscessus; type: functional

Structure (SMILES) | MIC90 [1] [µM] | EC50 (A-375) [µM] | Kinetic_solubility [3] [µM] | t1/2 [4] [min] | EC50 at 72 h [5] [µM] | Stability [6] | EC50 (HT-29) [µM] | Stability [8] | EC50 (A2780) [µM] | MIC90 [9] [µM] | MIC90 [10] [µM] | MIC50 [11] [µM] | MIC90 [11] [µM] | MIC90 [12] [µM] | MIC50 [13] [µM] | MIC90 [13] [µM] | EC50 (HeLa) [µM] | MIC90 [14] [µM] | MIC90 [15] [µM] | EC50 (MCF7) [µM] | further results
O=C(N[C@H](Cc1ccccc1)C(=O)Nc1ccccc1N1CCS(=O)(=O)CC1)c1ccccc1F | 0.05 (≈ 0.0248 µg/mL) | > 30 | 64 | 1.5 | > 30 | Stable | > 30 | Stable | > 30 | 1.56 (≈ 0.773 µg/mL) | 0.78 (≈ 0.387 µg/mL) | 0.23 (≈ 0.114 µg/mL) | 4.3 (≈ 2.13 µg/mL) | 0.78 (≈ 0.387 µg/mL) | 0.39 (≈ 0.193 µg/mL) | 6.25 (≈ 3.1 µg/mL) | > 30 | 42 (≈ 20.8 µg/mL) | 0.2 (≈ 0.0991 µg/mL) | > 30 | Activity [2]: 95%; Activity [7]: 99%
O=C(N[C@H](Cc1ccccc1)C(=O)Nc1ccccc1N1CCOCC1)c1cccs1 | 0.78 (≈ 0.34 µg/mL) | > 30 | 82 | 1.7 | > 30 | Stable | > 30 | Unstable | > 30 | 12.5 (≈ 5.44 µg/mL) | 0.78 (≈ 0.34 µg/mL) | 1.7 (≈ 0.74 µg/mL) | 4.4 (≈ 1.92 µg/mL) | 6.25 (≈ 2.72 µg/mL) | 1.56 (≈ 0.679 µg/mL) | 12.5 (≈ 5.44 µg/mL) | > 30 | > 100 | 0.78 (≈ 0.34 µg/mL) | > 30 | Activity [16]: inactive; MIC90 [17]: 1.2 µM (≈ 0.523 µg/mL); MBC99 [18]: 50 µM (≈ 21.8 µg/mL); MIC90 [19]: 7 µM (≈ 3.05 µg/mL)
